Measured values collected from several papers.
Compare with care: the assays were run in different laboratories.
Target: Serine/threonine-protein kinase SIK3 (SIK3, Homo sapiens, UniProt Q9Y2K2)

Structure (SMILES)	test	setting	measurement	result
COc1cc(Cl)c(C(=O)N[C@@H](CN[C@H]2CC[C@@H](N)CC2)Cc2ccc(C#N)cc2)cc1-c1ccc(CN[C@H](C)c2ccc(C)cc2)o1	enzyme activity, inhibitor	1 µM	remaining activity	102%
CC(C)(C)c1nc(-c2cccc(NS(=O)(=O)c3c(F)cccc3F)c2F)c(-c2ccnc(N)n2)s1	enzyme activity, inhibitor, radiometric	1 µM	remaining activity	60%
Cc1ccc(C(=O)Nc2ccc(CN3CCN(C)CC3)c(C(F)(F)F)c2)cc1C#Cc1cnc2cccnn12	enzyme activity, inhibitor	23.5 nM	remaining activity	87%
Nc1ncnc2occ(-c3ccc(NC(=O)Nc4cc(C(F)(F)F)ccc4F)cc3)c12	cell-free assay, inhibitor	20 µM	remaining signal	76%
CC(C)(C)c1nc2c(s1)c1nc(N)ncc1c1ccc(NS(=O)(=O)c3c(F)cccc3F)c(F)c12	enzyme activity, inhibitor, radiometric	1 µM	remaining activity	98%
COc1cc(Nc2cnc(C#N)c(O[C@H](C)CN(C)C)n2)ncc1-c1cnn(C)c1	enzyme activity, inhibitor, radiometric	1 µM	remaining activity	89%
FC(F)(F)Oc1cccc(-c2cnc3ccc(-c4ccncc4)nn23)c1	enzyme activity, inhibitor, radiometric	5 µM	activity vs control	102%
CN(C(=O)c1ccccc1)c1cc(N(C)c2ccc3c(c2)CCc2ccc(C(=O)NCCN4CCOCC4)cc2C3=O)ccc1F	cell-free assay, competition with immobilised ligand	1 µM	remaining binding	74%
Cc1sc(C(=O)NC2COC2)cc1-n1cc(NC(=O)Nc2c(F)cccc2Cl)cn1	enzyme activity, inhibitor	10 µM	remaining activity	86.9%
O=S(=O)(NC1CCC(c2cc(F)ccc2F)(S(=O)(=O)c2ccc(Cl)cc2)CC1)C(F)(F)F (stereo not drawn)	cell-free assay, competition with immobilised ligand	1 µM	remaining binding	100%
O=C(Nc1cnn(-c2csc(C(=O)NC3COC3)c2)c1)Nc1c(F)cccc1Cl	enzyme activity, inhibitor	5 µM	remaining activity	94.5%
COc1cc(/C=C/C(=O)CC(=O)/C=C/c2ccc(O)c(OC)c2)ccc1O	enzyme activity, inhibitor	1 µM	activity vs control	91%
